Shown are actives, neighbours in structure and some others; about 2.3% of the full set was active somewhere.
TRPC4 potent = allosteric potentiators of mouse TRPC4 channel. HEK293 TRPC4beta/mu-opioid, DAMGO EC20, Fluo-4 Ca2+ flux; stronger effect = higher value. B-score at 10 µM. hit rate 0.42% among 310,000;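 active = B-score of calcium response area above 5 SD of library B-scores, with initial fluorescence ratio within 5 SD of library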
TRPC6 activator = mouse TRPC6 channel activation. HEK293-TRPC6 membrane potential dye fluorescence; stronger effect = higher value. Q61143. B-score at 10 µM. hit rate 0.13% among 310,000;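 active = B-score of the integrated fluorescence ratio above library mean plus 3 SD, and starting fluorescence ratio within library mean plus 5 SD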;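 note: higher score means more depolarization so channel activation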
Target sequence (Q61143 whole entry, looked up): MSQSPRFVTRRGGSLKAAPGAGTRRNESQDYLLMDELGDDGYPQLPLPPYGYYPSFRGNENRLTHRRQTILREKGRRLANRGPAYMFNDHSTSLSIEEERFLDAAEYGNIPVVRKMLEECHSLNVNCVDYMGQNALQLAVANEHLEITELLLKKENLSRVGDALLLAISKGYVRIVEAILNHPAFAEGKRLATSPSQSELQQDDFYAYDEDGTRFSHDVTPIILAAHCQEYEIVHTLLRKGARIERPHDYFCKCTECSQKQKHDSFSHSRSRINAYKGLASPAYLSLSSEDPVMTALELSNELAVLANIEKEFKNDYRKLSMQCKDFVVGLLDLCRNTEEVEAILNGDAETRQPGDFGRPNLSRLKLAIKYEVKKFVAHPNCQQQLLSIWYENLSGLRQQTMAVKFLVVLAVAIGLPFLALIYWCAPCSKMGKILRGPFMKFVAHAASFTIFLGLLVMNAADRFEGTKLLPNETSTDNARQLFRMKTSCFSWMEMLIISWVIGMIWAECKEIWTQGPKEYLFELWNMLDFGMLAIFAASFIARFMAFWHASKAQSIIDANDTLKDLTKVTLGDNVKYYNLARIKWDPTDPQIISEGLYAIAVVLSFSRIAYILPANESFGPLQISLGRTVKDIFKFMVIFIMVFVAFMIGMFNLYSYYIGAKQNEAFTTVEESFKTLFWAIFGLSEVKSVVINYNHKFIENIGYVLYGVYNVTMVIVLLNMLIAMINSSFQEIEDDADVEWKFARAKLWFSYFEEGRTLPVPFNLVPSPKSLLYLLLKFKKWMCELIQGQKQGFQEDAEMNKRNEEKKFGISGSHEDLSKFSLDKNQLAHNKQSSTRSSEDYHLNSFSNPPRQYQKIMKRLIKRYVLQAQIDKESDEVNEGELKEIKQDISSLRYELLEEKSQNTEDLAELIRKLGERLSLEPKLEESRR
TRPC6 inhibitor = mouse TRPC6 channel inhibition; Q61143; HEK293-TRPC6, membrane potential dye, ACh-evoked depolarization; stronger effect = lower value; B-score at 10 µM; hit rate 1.1% among 310,000;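 active = B-score under library mean minus 3 SD, initial fluorescence not abnormally high, positive integrated signal ratio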;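 note: B-score derived from integrated fluorescence ratio over the kinetic read; more negative B-score means stronger inhibition of depolarization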
TRPC4 block = TRPC4 (mouse) channel inhibition. Q9QUQ5. AID 2247. B-score at 10 µM. HEK293 TRPC4beta/mu-opioid, DAMGO-evoked Fluo4 calcium flux; stronger effect = lower value. hit rate 0.39% among 300,000;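 active = B-score over 3 SD under the library average, no early fluorescence shift, positive overall ratio signal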
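Assay system – HEK293 line stably carrying TRPC4beta and mu-opioid receptor · Doses – single dose · Detection – Fluo4 calcium-dye fluorescence, kinetic read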
TRPC4 agonist = opens the mouse TRPC4 cation channel; Q9QUQ5; HEK293 TRPC4beta/mu-opioid, Fluo4 calcium fluorescence; stronger effect = higher value; B-score at 10 µM; hit rate 0.49% among 310,000;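 active = B-score above 5 SD of library B-scores, and initial fluorescence ratio not above library mean plus 5 SD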;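 note: positive B-score marks a calcium rise read as TRPC4 activation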
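Material: TRPC4beta and mu-opioid receptor HEK293 stable cells | Incubation: 45 min room-temperature Fluo4 loading, 110 s read | Detection: Kinetic Fluo4 calcium fluorescence | Measure: Integrated baseline-normalised fluorescence ratio, converted to per-well B score | Benchmarks: Low control buffer alone, high control maximal DAMGO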
TRPC4 spec 2 = second selectivity test of TRPC6 inhibitors: effect on mouse TRPC4; shares compounds with TRPC6 inhibitor; HEK293 TRPC4/MOR, membrane potential dye fluorescence; channel activated by saturating DAMGO dose; inhibition, % at 10 µM; hit rate 42% among 920; AID 2776;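 active = compounds whose fluorescence signal differed from control wells by over 3 SD, either direction, in both duplicate plates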
TRPC4 spec = selectivity of TRPC6 inhibitors: effect on mouse TRPC4; shares compounds with TRPC6 inhibitor; HEK293 TRPC4/mu-opioid, membrane potential fluorescence; activity change, negative = inhibition, % at 10 µM; hit rate 61% among 920;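 active = rise or fall in signal beyond 3 SD of buffer-only wells in both replicate plates, either sign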;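 note: integrated kinetic ratio of fluorescence range over baseline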
HEK293 MPD ctr 2-1 = second check of TRPC6 inhibitor effects in parental HEK293 cells. shares compounds with TRPC6 inhibitor. parental HEK293 membrane potential dye fluorescence; maximal acetylcholine challenge after compound addition. signal change vs control, % at 10 µM. hit rate 31% among 920;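 active = membrane potential signal moving either way by over 3 SD of the maximum-effect control, in both duplicate plates, meaning non-specific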
HEK293 MPD ctr-1 = counter-screen for TRPC6 inhibitors: effect in parental HEK293 cells; AID 2780; parental HEK293 membrane potential dye fluorescence; hit rate 60% among 920; shares compounds with TRPC6 inhibitor; membrane potential signal change, % at 10 µM;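 active = membrane potential signal shifting up or down by more than 3 SD of buffer-only wells, on both duplicate plates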
HEK293 MPD ctr-2 = counter-screen for TRPC6 modulators: effect in parental HEK293 cells | shares compounds with TRPC6 inhibitor | membrane potential dye fluorescence | membrane potential signal change, % at 10 µM | hit rate 51% among 2,400;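 active = membrane potential signal moves up or down beyond 5 SD from buffer-only wells, on both duplicate plates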
HEK293 MPD ctr 2-2 = second counter-screen for TRPC6 modulators: effect in parental HEK293 cells; hit rate 14% among 2,400; AID 488926; shares compounds with TRPC6 inhibitor; membrane potential dye fluorescence; after compound, maximal acetylcholine stimulation; inhibition, % at 10 µM;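 active = membrane potential signal drops by more than 5 SD from the mean control signal, in both duplicate plates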
TRPC4/MOR mod = selectivity of TRPC6 modulators against mouse TRPC4; shares compounds with TRPC6 inhibitor; HEK293 TRPC4/mu-opioid, membrane potential fluorescence; percent change from control (negative = decrease, positive = increase), % at 10 µM; hit rate 69% among 2,400;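 active = membrane potential signal moved up or down beyond 5 SD of buffer control wells, in both duplicate plates, actives on both sides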
TRPC4 ctr inh 2 = mouse TRPC4 off-target activity of TRPC6 modulators, second screen; shares compounds with TRPC6 inhibitor; AID 488928; inhibition, % at 10 µM; hit rate 55% among 2,400; HEK293 TRPC4/mu-opioid, membrane potential dye fluorescence; stimulated with maximal-effect DAMGO;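 active = drop in membrane potential signal beyond 5 SD of the control wells in both duplicate plates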;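 note: TRPC4 counter screen for TRPC6 hits run under conditions tuned for TRPC6 not TRPC4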
TRPC6 inh conf = mouse TRPC6 inhibitor confirmation; shares compounds with TRPC6 inhibitor; HEK293-TRPC6, membrane potential dye, ACh-evoked depolarization; inhibition, % at 10 µM; hit rate 43% among 3,300;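 active = fluorescence ratio falls more than 5 SD below the full-stimulation control mean, in both duplicate runs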;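 note: integrated fluorescence ratio of peak minus minimum over baseline after agonist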
TRPC6 act conf = mouse TRPC6 activator confirmation; HEK293-TRPC6 membrane potential dye fluorescence, FDSS; activation, % at 10 µM; shares compounds with TRPC6 inhibitor; AID 488961; hit rate 11% among 2,800;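 active = ratio signal rise beyond 5 SD above unstimulated control wells' mean, seen in both duplicate runs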
Each line names hits and unclear results; the compound was inactive in the other large screens (follow-up assays come after a bar, where shown).

CCOc1ccc(C(=O)O/N=C(\N)c2ccccn2)cc1OCC	TRPC6 inhibitor -5.9 | HEK293 MPD ctr-2 -94% | HEK293 MPD ctr 2-2 inactive | TRPC4/MOR mod -22% | TRPC4 ctr inh 2 inactive | TRPC6 inh conf inactive | TRPC6 act conf inactive
CN1CCc2c(n(CC(O)CNCc3ccccc3)c3ccccc23)C1=O (stereo not given)	none
O=C(O)CCSc1nnc(COc2cccc3ccccc23)n1-c1cccc(Cl)c1	none
Cc1ccc(C)c2[nH]c(=O)c(CN(CCN3CCCC3)C(=O)Nc3cccc(Cl)c3)cc12	TRPC6 inhibitor -6.8 | HEK293 MPD ctr-2 inactive | HEK293 MPD ctr 2-2 67% | TRPC4/MOR mod inactive | TRPC4 ctr inh 2 80% | TRPC6 inh conf 60% | TRPC6 act conf inactive
O=c1oc2ccccc2c(N2CCCCC2)c1CN1CCCCC1	TRPC6 inhibitor -5.13 | HEK293 MPD ctr-2 106.5% | HEK293 MPD ctr 2-2 inactive | TRPC4/MOR mod 25.5% | TRPC4 ctr inh 2 inactive | TRPC6 inh conf inactive
CNCCCOc1ccc(Cl)cc1C(C)(C)C	TRPC4 potent 50, TRPC6 inhibitor -6 | HEK293 MPD ctr-2 inactive | HEK293 MPD ctr 2-2 inactive | TRPC4/MOR mod inactive | TRPC4 ctr inh 2 inactive | TRPC6 inh conf inactive | TRPC6 act conf inactive
CCN(CC)S(=O)(=O)c1cccc(NC(=O)CNC2CCCCCC2)c1	TRPC6 inhibitor -6.5 | HEK293 MPD ctr-2 inactive | HEK293 MPD ctr 2-2 inactive | TRPC4/MOR mod inactive | TRPC4 ctr inh 2 66% | TRPC6 inh conf 43% | TRPC6 act conf inactive
O=C(O)c1cccc(S(=O)(=O)Nc2ccccc2C(=O)NCCc2ccccc2)c1	none
CCCCc1ccc(NS(=O)(=O)c2cccs2)cc1	none
CCC(C)NC(=O)Cn1cc(S(=O)(=O)N2CCN(c3ccccc3F)CC2)c2ccccc2c1=O (stereo not given)	none
Cc1cccc(NC(=O)CN(C)S(=O)(=O)c2cccc3nsnc23)c1C	TRPC6 inhibitor -5.5 | HEK293 MPD ctr-2 inactive | HEK293 MPD ctr 2-2 inactive | TRPC4/MOR mod 16% | TRPC4 ctr inh 2 28% | TRPC6 inh conf inactive | TRPC6 act conf inactive
CC(C)NCC(O)Cn1c2c(c3ccccc31)CCc1c-2cnn1-c1ccccc1 (stereo not given)	TRPC6 inhibitor -10 | TRPC4 spec 2 28.5% | TRPC4 spec -23.4% | HEK293 MPD ctr 2-1 39.5% | HEK293 MPD ctr-1 -325.5% | TRPC6 inh conf 85.5% | TRPC6 act conf inactive
O=[N+]([O-])c1ccc(CN2CCOCCOCCN(Cc3ccc([N+](=O)[O-])cc3)CCOCC2)cc1	TRPC6 inhibitor -5.5 | HEK293 MPD ctr-2 inactive | HEK293 MPD ctr 2-2 inactive | TRPC4/MOR mod -12% | TRPC4 ctr inh 2 74% | TRPC6 inh conf 46% | TRPC6 act conf inactive

Assay outcomes (PubChem BioAssay)
